Molecules are shown by their SMILES. The source made the active and inactive calls. The calls are words filed in the database; no cut-off is given here.

The subject of data set [1] is Trypanosoma brucei brucei. Put plainly: Antitrypanosomal activity against stage-1 bioluminescent Trypanosoma brucei brucei GVR35-VSL2 expressing red-shifted luciferase infected in BALB/c mouse assessed as parasite killing by measuring reduction in bioluminescent signal at 20 mg/kg, ip administered as single dose starting from 4 days post infection and measured on 3 to 7 days by luciferase based bioluminescence assay. The class given is functional, organism-based. To be noted: time 3-7 day. In short, it runs like this:
(§1)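 BALB/c mice infected with 30,000 bioluminescent bloodstream-form T. brucei; dosing i.p. or oral from 4 days post-infection, single or once daily for 4 days. Monitored by in vivo imaging after i.p. d-luciferin 150 mg kg⁻¹ under isoflurane, with total body flux from dorsal plus ventral images. Cure required negativity by both in vivo and ex vivo imaging.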

The test system of data set [2] is Trypanosoma brucei. As to the kind of experiment: Resistance development in blood stream form of Trypanosoma brucei assessed as fold increase in resistance at 10 ug/ml preincubated for 6 hrs with bafilomycin Al followed by compound addition and measured after 48 hrs by resazurin dye-based analysis. In kind it is functional. The conditions noted are these: dose 10 µg/ml. In short, it runs like this: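 Bloodstream-form T. brucei pre-incubated 6 h in 4 or 8 nM bafilomycin A1, then given compound and kept in BafA1. The run then followed the 48 h microtiter resazurin assay: start at 2.5×10^4 mL^-1, 37 °C, 16 h resazurin, fluorescence ex 545/em 590 nm. Done in triplicate.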
On the technique in general: Alamar Blue is a resazurin reagent that responds to reducing activity.

The nature of data set [3]: Toxicity in BALB/c mouse infected with bioluminescent Trypanosoma brucei brucei GVR35-VSL2 expressing red-shifted luciferase assessed as lack of activity in animal at 0.25 to 20 mg/kg, ip administered once daily for 4 days. The class given is organism-based. The conditions noted are these: in vivo, 96 h, dose 0.25-20 mg/kg, time 4 day. In short, it runs like this:
(§2)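 Infected BALB/c mice (bioluminescent T. brucei, 30,000 parasites) dosed i.p. or orally once daily for 4 days starting day 4 post-infection; observed for piloerection, hunching, shaking, lack of activity and body weight change.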

A short description of data set [4]: Drug localization in lysosomes of Trypanosoma brucei bloodstream form at 10 ug/ml measured after 6 hrs by TbCatL antibody based immunofluorescence microscopy. The class given is ADME, subcellular, Lysosome. The conditions noted are these: dose 10 µg/ml. The method, boiled down: (§3)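 Parasites exposed to compound 10 μg mL⁻¹ for 6 h, with or without BafA1 8 nM; fixed 4% PFA, permeabilized 0.1% Triton X-100, blocked 1% BSA, rabbit anti-TbCatL 1:200 overnight at 4 °C, then Alexa 488 anti-rabbit 2 μg mL⁻¹ 1 h at 37 °C; fluorescence microscopy.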

A short description of data set [5]: Toxicity in BALB/c mouse infected with bioluminescent Trypanosoma brucei brucei GVR35-VSL2 expressing red-shifted luciferase assessed as body weight loss at 20 mg/kg, ip administered once daily for 4 days. In kind it is organism-based. The conditions noted are these: in vivo, 96 h, time 4 day. The method, boiled down:
as §2

The nature of data set [6]: Drug localization in lysosomes of Trypanosoma brucei bloodstream form assessed as colocalization at 10 ug/ml incubated upto 180 mins by LysoTrack dye based fluorescence microscopy. The class given is ADME, subcellular, Lysosome. The conditions noted are these: 3 h, dose 10 µg/ml. In short, it runs like this: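 Parasites pre-loaded with 100 nM LysoTracker for 45 min, washed, then exposed to compound 10 μg mL⁻¹; aliquots fixed in 4% PFA at each timepoint, DAPI-mounted, imaged by fluorescence microscopy.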

The subject of data set [7] is Trypanosoma brucei. As to the kind of experiment: Antitrypanosomal activity against blood stream form of Trypanosoma brucei 221a variant assessed as parasite growth inhibition at 0.15 to 4.8 nM preincubated for 24 hrs followed by subculturing with fresh medium with compounds and measured after 2 days by resazurin dye based fluorescence analysis. The class given is functional, organism-based. The conditions noted are these: dose 0.15-4.8 nM, time 3.0 day. The method, boiled down: (§4)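 Bloodstream-form T. brucei seeded in flasks at 10^5 mL^-1 with a range of compound concentrations. Every 24 h parasites were sub-cultured back to 10^5 mL^-1 in continued compound presence, through day 10. Growth reported as cumulative parasite number. In a washout arm, parasites were exposed for 3 days, moved to compound-free medium and followed for 12 days.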

Data set [8] deals with Trypanosoma brucei brucei. Put plainly: Antitrypanosomal activity against stage-1 bioluminescent Trypanosoma brucei brucei GVR35-VSL2 expressing red-shifted luciferase infected in BALB/c mouse assessed as reduction in parasite growth by measuring curation rate at 20 mg/kg, po administered once daily for 4 days starting from 4 days post infection by luciferase based bioluminescence assay relative to control. Also noted: scale not given: the % may be the effect or the level left. To be noted: time 4 day. In kind it is functional. The method, boiled down: as §1

Data set [9] is described as follows: Drug localization in lysosomes of Trypanosoma brucei bloodstream form at 10 ug/ml by fluorescence microscopy. In kind it is ADME, subcellular, Lysosome. To be noted: TDE = time-dependent effect, time 1-24 hrs, dose 10 µg/ml. The method, boiled down: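 Bloodstream-form T. brucei incubated with compound 10 μg mL⁻¹ for 60 or 180 min or 24 h; fixed in 4% PFA, mounted with DAPI, imaged by fluorescence microscopy (ex 550/em 585 nm).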

Data set [10] in a line: Metabolic stability in mouse liver microsomes assessed as half life at 1 uM measured upto 60 mins in presence of NADPH by LC-MS/MS analysis. In kind it is ADME, Microsome. To be noted: 1 h. For orientation: Liver microsomes are a subcellular fraction often used to study metabolism.
Data set [11] can be described thus: Toxicity in BALB/c mouse infected with bioluminescent Trypanosoma brucei brucei GVR35-VSL2 expressing red-shifted luciferase assessed as hunching in animal at 20 mg/kg, po administered once daily for 4 days. To be noted: in vivo, 96 h, time 4 day. The class given is organism-based. In short, it runs like this:
as §2

Data set [12] concerns Trypanosoma brucei brucei. As to the kind of experiment: Antitrypanosomal activity against stage-1 bioluminescent Trypanosoma brucei brucei GVR35-VSL2 expressing red-shifted luciferase infected in BALB/c mouse assessed as reduction in parasite growth without relapse at 5 to 20 mg/kg, ip administered once daily for 4 days starting from 4 days post infection by luciferase based bioluminescence assay. To be noted: dose 5-20 mg/kg, time 4.0 day. The class given is functional, organism-based. In short, it runs like this:
as §1

The nature of data set [13]: Drug localization in lysosomes of Trypanosoma brucei bloodstream form at 10 ug/ml measured after 6 hrs in presence of bafilomycin Al by TbCatL antibody based immunofluorescence microscopy. The class given is ADME, subcellular, Lysosome. The conditions noted are these: dose 10 µg/ml. In short, it runs like this:
as §3

Data set [14] deals with Trypanosoma brucei brucei. As to the kind of experiment: Antitrypanosomal activity against stage-2 bioluminescent Trypanosoma brucei brucei GVR35-VSL2 expressing red-shifted luciferase infected in CD-1 mouse assessed as reduction in parasite growth at 10 to 20 mg/kg, ip administered daily for 3 days starting from 13 days post infection by bioluminescence based assay. The class given is functional, organism-based. To be noted: dose 10-20 mg/kg, time 3.0 day.

For data set [15], the system named is Trypanosoma brucei. As to the kind of experiment: Antitrypanosomal activity against blood stream form of Trypanosoma brucei 221a variant assessed as parasite growth inhibition at 0.3 nM preincubated for 24 hrs followed by subculturing with fresh medium with compounds and measured after 6 days by resazurin dye based fluorescence analysis. The class given is functional, organism-based. The conditions noted are these: time 7.0 day. In short, it runs like this:
as §4

Data set [16] in a line: Apparent permeability across apical to basolateral side in MDCK-MDR1 cells at 10 uM measured for 60 mins by LC-MS/MS analysis. The class given is ADME, cell-based, Canis lupus familiaris. To be noted: dog. In short, it runs like this: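 MDCKII-hMDR1 monolayers on inserts, compound 10 μM (1% DMSO) in duplicate, 60 min at 37 °C, bidirectional, with and without elacridar 2 μM. Amprenavir as P-gp control, Lucifer yellow for monolayer integrity; compound quantified by LC–MS/MS.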

For orientation: Papp A→B means the apparent permeability from the apical to the basolateral side of a cell layer. For `CS(=O)(=O)O.CS(=O)(=O)O.N=C(N)c1ccc2nc(C3CCC(c4nc5ccc(C(=N)N)cc5s4)CC3)sc2c1` (stereo unspecified), the outcome (in [1]; with Trypanosoma brucei [7]; in [12]; in the data set with Trypanosoma brucei [15]) was Active. For the same compound, in the data set on Trypanosoma brucei [2], the “fold change (FC)” value was determined as 5. Further, the Activity entry in [3] was “Non-Toxic”; in data set [5], below 10%; in data set [8] it was 20%; in [11], “Non-Toxic”. Moreover, the Drug uptake result in data set [4] is listed as “Active”; in data set [6] it was “Active”; in data set [9], “Tde”; in [13], “Not Active”. In addition, the t1/2 in data set [10] was above 1 h. The outcome in data set [14] was inactive. In addition, the Papp A→B at 1 h, 10 µM in data set [16] is below 0.1 ×10⁻⁶ cm/s.

The values above are taken from ChEMBL document CHEMBL5365494, “Bis-6-amidino-benzothiazole Derivative that Cures Experimental Stage 1 African Trypanosomiasis with a Single Dose” (J Med Chem, 2023).
